Active and inactive are the calls of the source. The rule behind the calls is not given here.
How the values were obtained:
[1] = molecular target: Histone deacetylase 1 (Homo sapiens) (UniProt Q13547); assay: Inhibition of human HDAC1 assessed as deacetylated substrate level using RHKKAc as substrate by fluorometric analysis
How it was run: (§1)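 Recombinant human HDAC1 or HDAC8 with fluorogenic p53 379–382 peptide RHKKAc as substrate. Compound tested at 10 doses in duplicate, 3-fold serial dilution from 20 µM. Substrate incubated with compound, then the mixture was digested with a developing mixture. Fluorescence read at 360 nm excitation / 460 nm emission, proportional to deacetylated substrate.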

MDA-MB-231 [2] = assay: Ratio of FK228 TGI to compound TGI for human MDA-MB-231 cells; assay type: functional
UACC-62 = assay: Antitumor activity against human UACC62 cells implanted subcutaneously in mouse assessed as inhibition of tumor cell growth at 1.6 to 2.4 mg/kg, ip administered on day 1 to 4 measured on day 5 by hollow fiber assay; assay type: functional
How it was run: (§2)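 Human tumour cell lines from a standard 12-line panel encapsulated in polyvinylidene fluoride hollow fibres (500,000 Da exclusion), implanted intraperitoneally or subcutaneously in mice; drug given IP at 2.4 and 1.6 mg/kg/dose on days 1–4; fibres retrieved and viable cell mass determined day 5; T/C versus vehicle-only injected controls.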

COLO 205 [3] = assay: Ratio of FK228 TGI to compound TGI for human COLO205 cells; assay type: functional
U-251 [4] = assay: Ratio of FK228 TGI to compound TGI for human U251 cells; assay type: functional
SF-295 [5] = assay: Cytotoxicity against human SF295 cells after 6 days by MTT assay; assay type: functional; settings: SF-295, 144 h
ACHN [6] = assay: Ratio of FK228 TGI to compound TGI for human ACHN cells; assay type: functional
NCI = assay: Cytotoxicity against human NCI60 cells after 6 days by MTT assay; assay type: functional; settings: 144 h
UACC-257 [7] = assay: Cytotoxicity against human UACC257 cells after 6 days by MTT assay; assay type: functional; settings: UACC-257, 144 h
CAKI-1 [8] = assay: Cytotoxicity against human Caki1 cells after 6 days by MTT assay; assay type: functional; settings: CAKI-1, 144 h
NCI-H522 = assay: Antitumor activity against human NCI-H522 cells implanted subcutaneously in mouse assessed as inhibition of tumor cell growth at 1.6 to 2.4 mg/kg, ip administered on day 1 to 4 measured on day 5 by hollow fiber assay; assay type: functional; how it was run: as §2
[9] = molecular target: Histone deacetylase 4 (Homo sapiens) (UniProt P56524); assay: Inhibition of human HDAC4 assessed as deacetylated substrate level using RHKAcKAc as substrate by fluorometric analysis
Histone deacetylase 4 (Homo sapiens), sequence (P56524 whole entry): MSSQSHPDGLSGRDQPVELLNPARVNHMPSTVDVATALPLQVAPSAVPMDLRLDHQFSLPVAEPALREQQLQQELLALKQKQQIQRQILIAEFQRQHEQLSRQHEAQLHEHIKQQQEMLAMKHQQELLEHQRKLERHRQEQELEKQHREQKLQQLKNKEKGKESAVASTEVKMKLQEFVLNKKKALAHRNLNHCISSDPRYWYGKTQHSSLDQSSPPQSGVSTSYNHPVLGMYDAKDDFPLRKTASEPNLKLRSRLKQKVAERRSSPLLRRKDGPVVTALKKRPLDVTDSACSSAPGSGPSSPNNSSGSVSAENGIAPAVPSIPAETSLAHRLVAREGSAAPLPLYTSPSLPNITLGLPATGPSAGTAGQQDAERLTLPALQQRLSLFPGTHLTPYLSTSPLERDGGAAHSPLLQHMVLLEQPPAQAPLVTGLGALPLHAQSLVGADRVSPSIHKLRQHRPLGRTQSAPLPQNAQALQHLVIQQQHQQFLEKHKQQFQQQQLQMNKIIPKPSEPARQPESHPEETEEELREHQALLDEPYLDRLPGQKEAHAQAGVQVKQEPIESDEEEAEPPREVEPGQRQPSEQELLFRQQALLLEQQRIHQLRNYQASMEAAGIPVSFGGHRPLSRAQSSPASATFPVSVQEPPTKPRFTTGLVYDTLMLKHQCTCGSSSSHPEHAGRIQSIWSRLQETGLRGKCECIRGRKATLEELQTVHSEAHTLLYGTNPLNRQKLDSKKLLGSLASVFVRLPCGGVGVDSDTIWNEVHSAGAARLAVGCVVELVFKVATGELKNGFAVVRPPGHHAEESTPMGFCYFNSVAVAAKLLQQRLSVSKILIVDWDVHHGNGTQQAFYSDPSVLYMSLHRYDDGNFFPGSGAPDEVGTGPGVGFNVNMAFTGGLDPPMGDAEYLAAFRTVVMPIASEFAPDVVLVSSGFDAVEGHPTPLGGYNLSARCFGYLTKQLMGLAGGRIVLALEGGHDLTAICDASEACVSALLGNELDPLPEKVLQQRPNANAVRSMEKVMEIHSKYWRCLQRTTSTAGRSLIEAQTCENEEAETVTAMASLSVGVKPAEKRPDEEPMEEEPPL
How it was run: as §1, with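 “HDAC4” for “HDAC1 or HDAC8”, “RHKAcKAc” for “RHKKAc”, “Two steps: incubation” for “Substrate incubated”, “substrate,” for “compound,”, “digestion” for “the mixture was digested”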

COLO 205 [10] = assay: Cytotoxicity against human COLO205 cells after 6 days by MTT assay; assay type: functional; settings: COLO 205, 144 h
A498 [11] = assay: Ratio of FK228 LC50 to compound LC50 for human A498 cells; assay type: functional
SN12C [12] = assay: Cytotoxicity against human SN12C cells after 6 days by MTT assay; assay type: functional; settings: 144 h
A498 [13] = assay: Cytotoxicity against human A498 cells after 6 days by MTT assay; assay type: functional; settings: A498, 144 h
RXF 393 [14] = assay: Cytotoxicity against human RXF393 cells after 6 days by MTT assay; assay type: functional; settings: RXF 393, 144 h
CAKI-1 [15] = assay: Ratio of FK228 TGI to compound TGI for human Caki1 cells; assay type: functional
ACHN [16] = assay: Cytotoxicity against human ACHN cells after 6 days by MTT assay; assay type: functional; settings: 144 h
A498 [17] = assay: Ratio of FK228 TGI to compound TGI for human A498 cells; assay type: functional
MDA-MB-231 [18] = assay: Cytotoxicity against human MDA-MB-231 cells after 6 days by MTT assay; assay type: functional; settings: MDA-MB-231, 144 h
SF-295 [19] = assay: Ratio of FK228 TGI to compound TGI for human SF295 cells; assay type: functional
[20] = Antitumor activity against human […] cells implanted subcutaneously in mouse assessed as inhibition of tumor cell growth at 1.6 to 2.4 mg/kg, ip administered on day 1 to 4 measured on day 5 by hollow fiber assay; assay type: functional; how it was run: as §2
UO-31 [21] = assay: Ratio of FK228 TGI to compound TGI for human UO31 cells; assay type: functional
MDA-MB-231 [22] = assay: Antitumor activity against human MDA-MB-231 cells implanted subcutaneously in mouse assessed as inhibition of tumor cell growth at 1.6 to 2.4 mg/kg, ip administered on day 1 to 4 measured on day 5 by hollow fiber assay; assay type: functional; how it was run: as §2
U-251 [23] = assay: Cytotoxicity against human U251 cells after 6 days by MTT assay; assay type: functional; settings: U-251, 144 h
COLO 205 [24] = assay: Ratio of FK228 LC50 to compound LC50 for human COLO205 cells; assay type: functional
UO-31 [25] = assay: Cytotoxicity against human UO31 cells after 6 days by MTT assay; assay type: functional; settings: UO-31, 144 h
LOX IMVI = assay: Antitumor activity against human LOXIMVI cells implanted subcutaneously in mouse assessed as inhibition of tumor cell growth at 1.6 to 2.4 mg/kg, ip administered on day 1 to 4 measured on day 5 by hollow fiber assay; assay type: functional; how it was run: as §2
SF-295 [26] = assay: Antitumor activity against human SF295 cells implanted subcutaneously in mouse assessed as inhibition of tumor cell growth at 1.6 to 2.4 mg/kg, ip administered on day 1 to 4 measured on day 5 by hollow fiber assay; assay type: functional; how it was run: as §2
RXF 393 [27] = assay: Ratio of FK228 TGI to compound TGI for human RXF393 cells; assay type: functional
[28] = molecular target: Histone deacetylase 8 (Homo sapiens) (UniProt Q9BY41); assay: Inhibition of human HDAC8 assessed as deacetylated substrate level using RHKKAc as substrate by fluorometric analysis; how it was run: as §1
Histone deacetylase 8 (Homo sapiens), sequence (Q9BY41 whole entry): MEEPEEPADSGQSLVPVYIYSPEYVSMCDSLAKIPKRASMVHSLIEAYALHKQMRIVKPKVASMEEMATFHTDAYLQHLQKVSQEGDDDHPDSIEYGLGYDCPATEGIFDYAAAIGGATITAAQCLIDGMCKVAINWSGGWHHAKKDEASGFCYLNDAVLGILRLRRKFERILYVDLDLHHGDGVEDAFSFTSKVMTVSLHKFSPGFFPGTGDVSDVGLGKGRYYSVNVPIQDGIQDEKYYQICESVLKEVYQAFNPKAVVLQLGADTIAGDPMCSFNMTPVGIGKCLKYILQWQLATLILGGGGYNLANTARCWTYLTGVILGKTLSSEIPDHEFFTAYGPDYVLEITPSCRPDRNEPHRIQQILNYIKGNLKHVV

NCI-H322M [29] = assay: Cytotoxicity against human NCI-H322M cells after 6 days by MTT assay; assay type: functional; settings: 144 h
SW-620 = assay: Antitumor activity against human SW620 cells implanted subcutaneously in mouse assessed as inhibition of tumor cell growth at 1.6 to 2.4 mg/kg, ip administered on day 1 to 4 measured on day 5 by hollow fiber assay; assay type: functional; how it was run: as §2
U-251 [30] = assay: Ratio of FK228 LC50 to compound LC50 for human U251 cells; assay type: functional
SN12C [31] = assay: Ratio of FK228 TGI to compound TGI for human SN12C cells; assay type: functional
COLO 205 [32] = assay: Antitumor activity against human COLO205 cells implanted subcutaneously in mouse assessed as inhibition of tumor cell growth at 1.6 to 2.4 mg/kg, ip administered on day 1 to 4 measured on day 5 by hollow fiber assay; assay type: functional; how it was run: as §2
MDA-MB-435 = assay: Antitumor activity against human MDA-MB-435 cells implanted subcutaneously in mouse assessed as inhibition of tumor cell growth at 1.6 to 2.4 mg/kg, ip administered on day 1 to 4 measured on day 5 by hollow fiber assay; assay type: functional; how it was run: as §2
UACC-257 [33] = assay: Ratio of FK228 TGI to compound TGI for human UACC257 cells; assay type: functional
MDA-MB-468 [34] = assay: Cytotoxicity against human MDA-MB-468 cells after 6 days by MTT assay; assay type: functional; settings: MDA-MB-468, 144 h
NCI-H322M [35] = assay: Ratio of FK228 TGI to compound TGI for human NCI-H322M cells; assay type: functional
OVCAR-5 = assay: Antitumor activity against human OVCAR5 cells implanted subcutaneously in mouse assessed as inhibition of tumor cell growth at 1.6 to 2.4 mg/kg, ip administered on day 1 to 4 measured on day 5 by hollow fiber assay; assay type: functional; how it was run: as §2
RXF 393 [36] = assay: Ratio of FK228 LC50 to compound LC50 for human RXF393 cells; assay type: functional
U-251 [37] = assay: Antitumor activity against human U251 cells implanted subcutaneously in mouse assessed as inhibition of tumor cell growth at 1.6 to 2.4 mg/kg, ip administered on day 1 to 4 measured on day 5 by hollow fiber assay; assay type: functional; how it was run: as §2
MDA-MB-468 [38] = assay: Ratio of FK228 TGI to compound TGI for human MDA-MB-468 cells; assay type: functional
NCI-H23 = assay: Antitumor activity against human NCI-H23 cells implanted subcutaneously in mouse assessed as inhibition of tumor cell growth at 1.6 to 2.4 mg/kg, ip administered on day 1 to 4 measured on day 5 by hollow fiber assay; assay type: functional; how it was run: as §2
[39] = read-out: LC50 (the source's name)

Histone deacetylase 1 (Homo sapiens), sequence (Q13547 whole entry): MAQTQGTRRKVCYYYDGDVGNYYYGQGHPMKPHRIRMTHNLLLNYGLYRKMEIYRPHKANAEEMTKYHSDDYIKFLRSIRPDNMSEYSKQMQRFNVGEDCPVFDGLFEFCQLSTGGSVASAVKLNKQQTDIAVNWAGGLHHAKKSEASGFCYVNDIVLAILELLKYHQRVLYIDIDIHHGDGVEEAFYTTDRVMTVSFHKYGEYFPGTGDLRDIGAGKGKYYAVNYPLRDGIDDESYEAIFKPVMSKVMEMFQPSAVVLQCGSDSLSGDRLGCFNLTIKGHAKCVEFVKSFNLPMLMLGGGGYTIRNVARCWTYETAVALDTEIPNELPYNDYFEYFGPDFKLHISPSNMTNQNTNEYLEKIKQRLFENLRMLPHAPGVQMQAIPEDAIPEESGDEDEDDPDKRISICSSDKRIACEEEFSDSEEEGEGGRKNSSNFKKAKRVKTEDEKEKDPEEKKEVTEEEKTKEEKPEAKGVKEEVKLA

CC[C@H](C)[C@H]1NC(=O)[C@H]2CSSCC/C=C/[C@H](CC(=O)N[C@H](CC[S+](C)[O-])C(=O)N2)OC(=O)C[C@@H]1O (stereo partly specified) [SPIRUCHOSTATIN C]
inhibition [1]: Active | Ratio (MDA-MB-231 [2]): 2.4 | T/C (UACC-62): >50% | Ratio (COLO 205 [3]): 3.8 | Ratio (U-251 [4]): 2.7 | TGI (SF-295 [5]): 110 nM | Ratio (ACHN [6]): 4 | TGI (NCI): 830 nM | CC50 (NCI; [39]): 7700 nM | TGI (UACC-257 [7]): 33 nM | TGI (CAKI-1 [8]): 880 nM | T/C (NCI-H522): >50% | inhibition [9]: Active | TGI (COLO 205 [10]): 8 nM | CC50 (COLO 205 [10]; [39]): 15 nM | Ratio (A498 [11]): 3.6 | TGI (SN12C [12]): 160 nM | TGI (A498 [13]): 12 nM | CC50 (A498 [13]; [39]): 55 nM | TGI (RXF 393 [14]): 16 nM | CC50 (RXF 393 [14]; [39]): 170 nM | Ratio (CAKI-1 [15]): 2.1 | TGI (ACHN [16]): 180 nM | Ratio (A498 [17]): 2.4 | TGI (MDA-MB-231 [18]): 150 nM | Ratio (SF-295 [19]): 2.3 | T/C [20]: >50% | Ratio (UO-31 [21]): 4.9 | T/C (MDA-MB-231 [22]): >50% | TGI (U-251 [23]): 12 nM | CC50 (U-251 [23]; [39]): 37 nM | Ratio (COLO 205 [24]): 6 | TGI (UO-31 [25]): 320 nM | T/C (LOX IMVI): >50% | T/C (SF-295 [26]): >50% | Ratio (RXF 393 [27]): 3.8 | inhibition [28]: Active | TGI (NCI-H322M [29]): 100 nM | T/C (SW-620): >50% | Ratio (U-251 [30]): 3.6 | Ratio (SN12C [31]): 2.1 | T/C (COLO 205 [32]): >50% | T/C (MDA-MB-435): >50% | Ratio (UACC-257 [33]): 2.9 | TGI (MDA-MB-468 [34]): 23 nM | Ratio (NCI-H322M [35]): 2.3 | T/C (OVCAR-5): >50% | Ratio (RXF 393 [36]): 1.8 | T/C (U-251 [37]): >50% | Ratio (MDA-MB-468 [38]): 3.9 | T/C (NCI-H23): >50%

Reference: ChEMBL document CHEMBL1833805, “Histone deacetylase inhibitors from Burkholderia thailandensis” (2011)
